Source: PMC8511113 (European journal of medicinal chemistry, 2021)
Entries after “also recorded” stand apart in the source; their conditions may differ.

Assays:
[1] = system: MIA-induced cartilage degeneration in rat knee; experiment: MIA rat model of OA via IA dosing, joint histology; format: in vivo, male Sprague Dawley rats
In short: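 Cartilage damage was induced in male Sprague Dawley rats with 2 mg MIA in 40 μl, injected into the right knee. On days 5, 12 and 19 after MIA, rats received intra-articular injections (8 per group) of vehicle, test compound (1 mg, saline suspension) or triamcinolone (0.06 mg). Naive rats (5) received no injections. Right knees were taken on day 26 for histology of the MTP, MFC, LTP and LFC surfaces and their mean. Groups were compared with vehicle by one-way ANOVA or Kruskal-Wallis with post-test, significance p<0.05.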

[2] = In-vivo single dose oral rat pharmacokinetics; conditions: oral 1 mg/kg, male Lewis rats
In short: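 Male Lewis rats, 3 per group, were fasted at least 16 h before dosing, with food returned about 4 h after. A 0.5 mg/mL suspension in 0.5% methylcellulose (400 cps) was given by gavage at 1.0 mg/kg (2 mL/kg). Jugular-catheter blood (K2EDTA) was drawn pre-dose and at 0.25–24 h. Plasma was obtained at 2200xg for 10 min, refrigerated. AUC(0-inf) came from the arithmetic mean concentration–time curve.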

[3] = IA days 5, 12, 19, histology day 26, AQU-019 1 mg
[4] = IA days 5, 12, 19, histology day 26, AQU-019 1 mg, Triamcinolone 0.06 mg
[5] = IA days 5, 12, 19 after MIA, histology day 26, AQU-019 1 mg, significant

Compound	Bone resorption vs Vehicle (in words) [1, 3]	Osteophyte scores/measurement vs Vehicle (in words) [1, 3]	Cartilage degeneration / chondroprotection vs Vehicle (in words) [1, 4]	Reduction in the mean loss on the LTP and LFC vs Vehicle [1, 5]	Reduction in the mean loss, mean of all surfaces vs Vehicle [1, 5] [%]	Improvement in AUC(0-infinity) over non-deuterated parent 18 [2] [%]	Increase of AUC(0-t) over non-deuterated parent 18 [2] [%]	Increase of Cmax over non-deuterated parent 18 [2] [%]	Reduction of osteophyte scores/measurement vs Vehicle ([1]; IA days 5, 12, 19, day 26, Triamcinolone 0.06 mg, P<0.05)	Reduction of bone resorption, overall mean vs Vehicle ([1]; IA days 5, 12, 19, day 26, Triamcinolone 0.06 mg, significant) [%]	Cell loss vs Vehicle (in words) ([1]; IA days 5, 12, 19, histology day 26, Triamcinolone 0.06 mg)
[2H]C([2H])(NC(=O)c1cc(C(=O)NCc2ccc(F)c(C)c2)ncn1)c1ccc(C(=O)O)cc1 [AQU-019, 4-(Dideutero-{[6-(4-fluoro-3-methyl-benzylcarbamoyl)-pyrimidine-4-carbonyl]-amino}-methyl)-benzoic acid]	trend of reduced resorption compared to Vehicle but was not statistically significant; also recorded: while reduced, was not statistically significant	no reduction in osteophyte measurement; also recorded: comparable to Vehicle control; also recorded: no effect on osteophytes measurement	significant chondroprotection	21–22%	16	64	68	17			
C[C@]12C=CC(=O)C=C1CC[C@H]1[C@@H]3C[C@@H](O)[C@](O)(C(=O)CO)[C@@]3(C)C[C@H](O)[C@@]12F [Triamcinolone, reference compound]			no reductions in cartilage degeneration						40–47%	43	no significant reductions in cell loss
